Structures are written as SMILES. Converted amounts (≈) assume the structure as drawn. The source made the active and inactive calls. The rule behind the calls is not given here.

Experimental findings from ChEMBL document CHEMBL1154055, “Synthesis and structure-activity relationships of N-(4-amino-2,6-diisopropylphenyl)-N'-(1,4-diarylpiperidine-4-yl)methylureas as anti-hyperlipidemic agents” (Bioorg Med Chem, 2009) are described below.

The target of data set [1] is T1, Sterol O-acyltransferase 1 (Rattus norvegicus, UniProt O70536).
T1 sequence (O70536 whole entry): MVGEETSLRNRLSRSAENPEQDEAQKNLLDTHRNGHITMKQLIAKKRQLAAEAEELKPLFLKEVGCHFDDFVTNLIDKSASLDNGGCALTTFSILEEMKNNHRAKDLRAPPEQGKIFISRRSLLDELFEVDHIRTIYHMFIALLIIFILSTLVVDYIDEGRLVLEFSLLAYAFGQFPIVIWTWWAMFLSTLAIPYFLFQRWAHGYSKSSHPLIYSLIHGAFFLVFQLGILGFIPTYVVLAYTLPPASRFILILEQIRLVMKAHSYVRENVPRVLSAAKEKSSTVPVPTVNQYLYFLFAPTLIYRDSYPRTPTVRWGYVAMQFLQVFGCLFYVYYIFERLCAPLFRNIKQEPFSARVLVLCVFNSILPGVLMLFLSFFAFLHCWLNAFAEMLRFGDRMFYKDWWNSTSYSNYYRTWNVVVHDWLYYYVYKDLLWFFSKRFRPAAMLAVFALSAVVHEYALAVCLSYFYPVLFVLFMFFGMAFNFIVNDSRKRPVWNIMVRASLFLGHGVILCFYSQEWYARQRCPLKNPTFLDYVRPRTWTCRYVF
Kind of data set: Inhibition of ACAT in rat macrophages assessed as incorporation of extracellular [3H]-oleic acid-BSA complex into the intracellular cholesteryl ester after 24 hrs. Type of data set: cell-based. In outline:
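Cells seeded at 2 × 10⁶ cells/mL/well, incubated 24 h at 37 °C (humidified, 5% CO₂) in medium containing liposomes, ³H-oleic acid–BSA complex and a range of compound concentrations. Protein measured by Lowry method.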

Data set [2] concerns HepG2. As to the kind of experiment: Up-regulation of LDL receptor expression in human HepG2 cells at 100 nM by immunoblot analysis. Type of data set: functional, cell-based. An outline of the steps: (§1)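 HepG2 cells exposed to compound, lysed in 125 mM Tris–HCl pH 8.0, 2 mM CaCl₂, 1% Triton X-100 with protease inhibitor cocktail, then centrifuged. LDL receptor detected by immunoblot with mouse monoclonal anti-LDL-R antibody (clone IgG-C7).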
On the technique in general: In western blotting, separated proteins are transferred to a membrane and probed.

Data set [3] in a line: Solubility at pH 7.4. To be noted: buffer. Type of data set: physicochemical.
The test system of data set [4] is HepG2. Kind of data set: Up-regulation of LDL receptor expression in human HepG2 cells at 10 uM by immunoblot analysis. Type of data set: functional, cell-based. In outline:
as §1

For orientation: IC50 means the point on the concentration scale where inhibition reaches its midpoint. With `COc1cccc(C2(CNC(=O)Nc3c(C(C)C)cc(N)cc3C(C)C)CCN(c3ncccc3OCCCO)CC2)c1`, the IC50 in data set [1] turned out to be 4 nM. In general, solubility refers to the concentration that dissolves in the medium under given conditions. For `COc1cccc(C2(CNC(=O)Nc3c(C(C)C)cc(N)cc3C(C)C)CCN(c3ccccc3OCCCO)CC2)c1.Cl.Cl`, in data set [1], the IC50 came out at 18 nM. The result in the data set with HepG2 [2] was Active. Besides, the solubility in data set [3] is 22 µg/mL. For the molecule `COc1ccccc1N1CCC(CNC(=O)Nc2c(C(C)C)cc(N)cc2C(C)C)(c2cccc(OCCCO)c2)CC1`, in data set [1], the concentration for half-maximal inhibition (IC50) was determined as 62 nM. Moreover, the result in the data set on HepG2 [2] was Active. As to `COc1cccc(C2(CNC(=O)Nc3c(C(C)C)cc(N)cc3C(C)C)CCN(c3ccccc3OC(C)C)CC2)c1`, the IC50 in data set [1] stood at 37 nM. For the same molecule, in the data set with HepG2 [2], the result was Active.

For `COc1cccc(C2(CNC(=O)Nc3c(C(C)C)cccc3C(C)C)CCN(c3ccccc3)CC2)c1`, in the data set on HepG2 [4], the result was inactive.

With `COc1cccc(C2(CNC(=O)Nc3c(C(C)C)cc(N)cc3C(C)C)CCN(c3ccncc3)CC2)c1`, in data set [1], the IC50 is more than 1000 nM.

Regarding `COc1cccc(N2CCC(CNC(=O)Nc3c(C(C)C)cc(N)cc3C(C)C)(c3cccc(OC)c3)CC2)c1`, in data set [1], the IC50 came to 48 nM. Also, the result in the data set on HepG2 [2] was inactive. The like results for `COc1cccc(C2(CNC(=O)Nc3c(C(C)C)cc(N)cc3C(C)C)CCN(c3ccccc3OC)CC2)c1` were, in that order, 37 nM and “Active”.

On to `COc1ccccc1N1CCC(CNC(=O)Nc2c(C(C)C)cc(N)cc2C(C)C)(c2cccc(O)c2)CC1`, for which the IC50 in data set [1] was 797 nM. In addition, the result with HepG2 [2] was inactive.

With `COc1cccc(C2(CNC(=O)Nc3c(C(C)C)cc(N)cc3C(C)C)CCN(c3ncccc3OC)CC2)c1`, in data set [1], the IC50 was found to be 6 nM.

For `CCCCn1c(=O)c(NC(=O)Nc2c(C(C)C)cc(N)cc2C(C)C)c(-c2cccc(OCCCO)c2)c2cccnc21`, the IC50 in data set [1] turned out to be 31 nM. In addition, the outcome in the data set with HepG2 [2] was Active. Besides, the solubility in data set [3] was 10 µg/mL (≈ 17.1 µM). Regarding `COc1cccc(C2(CNC(=O)Nc3c(C(C)C)cc(N)cc3C(C)C)CCN(c3ccccn3)CC2)c1`, the half-inhibitory concentration (IC50) in data set [1] stood at 32 nM. `COc1cccc(C2(CNC(=O)Nc3c(C(C)C)cc(N)cc3C(C)C)CCN(c3ccccc3OCCCN)CC2)c1.Cl`: the IC50 in data set [1] worked out at 195 nM. The result in the data set on HepG2 [2] was Active. The same molecule showed a solubility in data set [3] of 32 µg/mL. Consider `COc1cccc(C2(CNC(=O)Nc3c(C(C)C)cc(N)cc3C(C)C)CCN(c3ccccc3O)CC2)c1`, for which the outcome in the data set on HepG2 [2] was inactive.

For `COc1cccc(C2(CNC(=O)Nc3c(C(C)C)cc(N)cc3C(C)C)CCN(c3ccccc3OCCO)CC2)c1`, in data set [1], the IC50 was found to be 96 nM. Moreover, the outcome with HepG2 [2] was Active.

As for `COc1ccccc1N1CCC(CNC(=O)Nc2c(C(C)C)cc(N)cc2C(C)C)(c2ccccc2)CC1`, the IC50 in data set [1] stood at 82 nM. For the same molecule, the outcome with HepG2 [2] was inactive. With `COc1cccc(C2(CNC(=O)Nc3c(C(C)C)cc(N)cc3C(C)C)CCN(c3cccnc3)CC2)c1`, the IC50 in data set [1] is 466 nM. Turning to `COc1cccc(C2(CNC(=O)Nc3c(C(C)C)cc(N)cc3C(C)C)CCN(c3ccccc3OCCCN(C)C)CC2)c1.Cl`, the IC50 in data set [1] was determined as 239 nM. In addition, the solubility in data set [3] is more than 250 µg/mL. Regarding `CC(C)c1cc(C(C)C)c(CC(=O)NS(=O)(=O)Oc2c(C(C)C)cccc2C(C)C)c(C(C)C)c1` [AVASIMIBE], the concentration for half-maximal inhibition (IC50) in data set [1] was determined as 479 nM. Moreover, the result in the data set with HepG2 [2] was inactive. With `COc1cccc(C2(CNC(=O)Nc3c(C(C)C)cc(N)cc3C(C)C)CCN(c3ccccc3)CC2)c1`, the 50% inhibitory concentration (IC50) in data set [1] was 40 nM. Also, the outcome with HepG2 [4] was inactive.

As to `CCCCOc1ccccc1N1CCC(CNC(=O)Nc2c(C(C)C)cc(N)cc2C(C)C)(c2cccc(OC)c2)CC1`, the IC50 in data set [1] was found to be 32 nM. The result in the data set with HepG2 [2] was Active. Besides, the solubility in data set [3] was found to be 0.3 µg/mL (≈ 0.511 µM). Regarding `COc1cccc(C2(CNC(=O)Nc3c(C(C)C)cc(N)cc3C(C)C)CCN(c3ccccc3OCC(F)(F)F)CC2)c1`, the IC50 in data set [1] came to 48 nM. Further, in the data set on HepG2 [2], the result was Active. The like results for `COc1cccc(C2(CNC(=O)Nc3c(C(C)C)cc(N)cc3C(C)C)CCN(c3ccccc3OC(F)(F)F)CC2)c1` were, in that order, 68 nM and “Active”. As for `COc1ccc(N2CCC(CNC(=O)Nc3c(C(C)C)cc(N)cc3C(C)C)(c3cccc(OC)c3)CC2)cc1`, the IC50 in data set [1] turned out to be 142 nM. For the same molecule, the result in the data set with HepG2 [2] was inactive.
